A selection: hits, their analogues and other compounds. The true share with any hit is near 2.3%.
TRPC6 inhibitor: blocks the mouse TRPC6 cation channel | Q61143 | HEK293-TRPC6, membrane potential dye, ACh-evoked depolarization; hits give low values | B-score at 10 µM | 310,000 compounds, 1.1% hits | AID 2553;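 active means B-score under library mean minus 3 SD, initial fluorescence not abnormally high, positive integrated signal ratio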;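 further: B-score derived from integrated fluorescence ratio over the kinetic read; more negative B-score means stronger inhibition of depolarization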
Target sequence (Q61143 whole entry, looked up): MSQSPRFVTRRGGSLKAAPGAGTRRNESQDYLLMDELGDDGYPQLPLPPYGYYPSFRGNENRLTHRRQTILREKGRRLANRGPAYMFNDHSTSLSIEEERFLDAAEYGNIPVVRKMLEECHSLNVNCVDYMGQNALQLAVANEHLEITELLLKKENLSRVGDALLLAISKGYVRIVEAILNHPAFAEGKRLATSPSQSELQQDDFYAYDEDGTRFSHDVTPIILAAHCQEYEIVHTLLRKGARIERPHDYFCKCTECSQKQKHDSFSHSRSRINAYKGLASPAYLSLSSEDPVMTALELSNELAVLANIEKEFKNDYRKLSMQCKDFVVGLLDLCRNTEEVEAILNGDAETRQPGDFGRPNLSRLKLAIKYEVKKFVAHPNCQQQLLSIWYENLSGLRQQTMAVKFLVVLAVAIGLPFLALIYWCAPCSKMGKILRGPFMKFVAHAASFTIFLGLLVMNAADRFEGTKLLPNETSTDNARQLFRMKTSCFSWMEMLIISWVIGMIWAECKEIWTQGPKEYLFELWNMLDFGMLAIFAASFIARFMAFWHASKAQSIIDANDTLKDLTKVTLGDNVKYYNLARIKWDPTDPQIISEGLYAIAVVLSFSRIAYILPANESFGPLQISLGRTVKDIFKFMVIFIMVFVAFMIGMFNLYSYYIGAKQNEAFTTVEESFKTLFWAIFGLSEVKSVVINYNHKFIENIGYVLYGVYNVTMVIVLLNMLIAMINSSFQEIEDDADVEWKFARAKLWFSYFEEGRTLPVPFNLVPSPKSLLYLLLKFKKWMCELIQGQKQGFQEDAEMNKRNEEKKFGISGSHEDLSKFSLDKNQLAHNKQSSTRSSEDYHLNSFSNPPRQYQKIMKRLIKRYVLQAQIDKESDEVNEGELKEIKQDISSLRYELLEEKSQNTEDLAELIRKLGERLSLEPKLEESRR
TRPC4 agonist: TRPC4 (mouse) channel activation | HEK293 TRPC4beta/mu-opioid, Fluo4 calcium fluorescence; hits give high values | B-score at 10 µM | Q9QUQ5 | AID 2237 | 310,000 compounds, 0.49% hits;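 active means B-score above 5 SD of library B-scores, and initial fluorescence ratio not above library mean plus 5 SD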;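 further: positive B-score marks a calcium rise read as TRPC4 activation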
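Material: HEK293 stable line with TRPC4beta plus mu-opioid receptor; technique: Fluo4 calcium-sensitive dye fluorescence, kinetic, 1 Hz baseline; timing: Fluo4 dye loading 45 min at room temperature, 110 s recording; controls: assay buffer as low control, maximal DAMGO as high control; read-out: integrated baseline-normalised fluorescence ratio, converted to per-well B score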
TRPC6 act: activators of mouse TRPC6 channel; Q61143; HEK293-TRPC6 membrane potential dye fluorescence; hits give high values; B-score at 10 µM; 310,000 compounds, 0.13% hits; AID 2550;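 active means B-score of the integrated fluorescence ratio above library mean plus 3 SD, and starting fluorescence ratio within library mean plus 5 SD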;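 further: higher score means more depolarization so channel activation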
TRPC4 block: inhibitors of mouse TRPC4 channel. 300,000 compounds, 0.39% hits. Q9QUQ5. HEK293 TRPC4beta/mu-opioid, DAMGO-evoked Fluo4 calcium flux; hits give low values. B-score at 10 µM;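 active means B-score over 3 SD under the library average, no early fluorescence shift, positive overall ratio signal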
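Assay system: Stable TRPC4beta/mu-opioid receptor HEK293 cells | Reagent: DAMGO in two steps, submaximal then maximal | Compound dosing: Single concentration per test compound | Signal: Fluo4 Ca2+ flux fluorescence | Evaluation: Per-well B score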
TRPC4 PAM: allosteric potentiators of mouse TRPC4 channel; HEK293 TRPC4beta/mu-opioid, DAMGO EC20, Fluo-4 Ca2+ flux; hits give high values; 310,000 compounds, 0.42% hits; Q9QUQ5; AID 2227; B-score at 10 µM;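 active means B-score of calcium response area above 5 SD of library B-scores, with initial fluorescence ratio within 5 SD of library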;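 further: B-score of integrated fluorescence ratio over time as area under calcium response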
TRPC4 spec 2: mouse TRPC4 off-target activity of TRPC6 inhibitors, second screen. inhibition, % at 10 µM. AID 2776. shares compounds with TRPC6 inhibitor. HEK293 TRPC4/MOR, membrane potential dye fluorescence; channel activated by saturating DAMGO dose. 920 compounds, 42% hits;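 active means compounds whose fluorescence signal differed from control wells by over 3 SD, either direction, in both duplicate plates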
TRPC4 spec: selectivity of TRPC6 inhibitors: effect on mouse TRPC4; shares compounds with TRPC6 inhibitor; HEK293 TRPC4/mu-opioid, membrane potential fluorescence; activity change, negative = inhibition, % at 10 µM; 920 compounds, 61% hits;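 active means rise or fall in signal beyond 3 SD of buffer-only wells in both replicate plates, either sign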;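 further: integrated kinetic ratio of fluorescence range over baseline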
HEK293 MPD ctr 2-1: second counter-screen for TRPC6 inhibitors: parental HEK293 cells | shares compounds with TRPC6 inhibitor | parental HEK293 membrane potential dye fluorescence; maximal acetylcholine challenge after compound addition | signal change vs control, % at 10 µM | 920 compounds, 31% hits;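 active means membrane potential signal moving either way by over 3 SD of the maximum-effect control, in both duplicate plates, meaning non-specific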
HEK293 MPD ctr-1: counter-screen for TRPC6 inhibitors: effect in parental HEK293 cells; membrane potential signal change, % at 10 µM; parental HEK293 membrane potential dye fluorescence; shares compounds with TRPC6 inhibitor; 920 compounds, 60% hits;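 active means membrane potential signal shifting up or down by more than 3 SD of buffer-only wells, on both duplicate plates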
HEK293 MPD ctr-2: counter-screen for TRPC6 modulators: effect in parental HEK293 cells. shares compounds with TRPC6 inhibitor. membrane potential dye fluorescence. membrane potential signal change, % at 10 µM. 2,400 compounds, 51% hits;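 active means membrane potential signal moves up or down beyond 5 SD from buffer-only wells, on both duplicate plates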
HEK293 MPD ctr 2-2: second counter-screen for TRPC6 modulators: effect in parental HEK293 cells. 2,400 compounds, 14% hits. shares compounds with TRPC6 inhibitor. membrane potential dye fluorescence; after compound, maximal acetylcholine stimulation. inhibition, % at 10 µM;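 active means membrane potential signal drops by more than 5 SD from the mean control signal, in both duplicate plates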;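 further: plate controls were acetylcholine ECmax control wells for no effect and buffer only wells for full effect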
TRPC4/MOR mod: tests whether TRPC6 modulators also affect mouse TRPC4. percent change from control (negative = decrease, positive = increase), % at 10 µM. HEK293 TRPC4/mu-opioid, membrane potential fluorescence. 2,400 compounds, 69% hits. shares compounds with TRPC6 inhibitor. AID 488927;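 active means membrane potential signal moved up or down beyond 5 SD of buffer control wells, in both duplicate plates, actives on both sides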;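 further: plate controls were assay buffer wells for no effect and DAMGO maximal-effect wells for full effect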
TRPC4 ctr inh 2: mouse TRPC4 off-target activity of TRPC6 modulators, second screen. inhibition, % at 10 µM. 2,400 compounds, 55% hits. shares compounds with TRPC6 inhibitor. HEK293 TRPC4/mu-opioid, membrane potential dye fluorescence; stimulated with maximal-effect DAMGO. AID 488928;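 active means drop in membrane potential signal beyond 5 SD of the control wells in both duplicate plates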;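 further: TRPC4 counter screen for TRPC6 hits run under conditions tuned for TRPC6 not TRPC4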
TRPC6 block conf: mouse TRPC6 inhibitor confirmation. HEK293-TRPC6, membrane potential dye, ACh-evoked depolarization. 3,300 compounds, 43% hits. shares compounds with TRPC6 inhibitor. inhibition, % at 10 µM;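 active means fluorescence ratio falls more than 5 SD below the full-stimulation control mean, in both duplicate runs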;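 further: integrated fluorescence ratio of peak minus minimum over baseline after agonist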
TRPC6 act conf: confirmation of mouse TRPC6 activators; shares compounds with TRPC6 inhibitor; activation, % at 10 µM; 2,800 compounds, 11% hits; AID 488961; HEK293-TRPC6 membrane potential dye fluorescence, FDSS;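 active means ratio signal rise beyond 5 SD above unstimulated control wells' mean, seen in both duplicate runs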;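 further: plate controls were buffer EC0 wells for no effect and acetylcholine ECmax response for full effect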
* hit, by the source's call; i = inactive; nt = not tested or not shown.

SMILES	TRPC6 inhibitor	TRPC4 agonist	TRPC6 act	TRPC4 block	TRPC4 PAM	HEK293 MPD ctr-2	HEK293 MPD ctr 2-2	TRPC4/MOR mod	TRPC4 ctr inh 2	TRPC6 block conf	TRPC6 act conf	others
Cc1nc2nc(SCC(=O)NCCCN3CCCC(C)C3)nn2c(C)c1Cc1ccccc1Cl (configuration not stated)	-6.7*	i	i	i	i	i	i	i	i	49%*	nt
COC(=O)CN1C(=S)N(c2ccc(Cl)cc2)C(=O)C1CC(=O)Nc1ccc(Cl)cc1 (configuration not stated)	-6.6*	i	i	i	i	-68%*	i	-20%*	32%*	i	i
O=C(CSc1n[nH]c(-c2ccncc2)n1)Nc1ccc(Cl)c(Cl)c1	i	i	i	i	i	nt	nt	nt	nt	nt	nt
c1ccc(CNc2nc(-c3cccnc3)nc3ccccc23)cc1	i	i	i	i	i	nt	nt	nt	nt	nt	nt
CCN(CC)c1ccc(/C=C2/C(=O)ON=C2C)cc1	i	i	13*	i	i	799%*	i	59%*	i	i	133%*
Clc1ccccc1OCCCCN1CCCC1	i	i	i	nt	i	nt	nt	nt	nt	nt	nt
CCOC(CNC(=O)CN1C(=O)COc2ccc(S(=O)(=O)N3CCOCC3)cc21)OCC	-5.2*	i	i	i	i	i	i	i	i	i	i
COc1ccc(-c2cc3nc(C)cc(NCCO)n3n2)cc1	-9*	i	i	i	i	-300%*	i	-48%*	49%*	72%*	i
Cc1ccccc1Nc1nc(N)c2ccccc2n1	-6.8*	i	i	i	i	nt	nt	nt	nt	70%*	i	TRPC4 spec 2=32%*;TRPC4 spec=-26%*;HEK293 MPD ctr 2-1=36%*;HEK293 MPD ctr-1=-330%*
CN(C(=O)CCCN1CCCC1=O)C1CCCN(Cc2ccccc2F)C1 (configuration not stated)	-5.1*	i	i	i	i	i	i	i	i	i	i
O=[N+]([O-])c1ccc(SCCc2ccncc2)cc1	i	i	i	i	i	nt	nt	nt	nt	nt	nt
CCN1CCN(c2ccc(S(=O)(=O)N3CCCCC3)cc2NC(=O)c2ccc([N+](=O)[O-])o2)CC1	-7.5*	i	i	i	i	-130%*	i	-30%*	54%*	i	i
COc1ccc(N(C(=O)c2snc(C(N)=O)c2N)C(C(=O)NCc2ccc(F)cc2)c2ccc(C)o2)c(OC)c1 (configuration not stated)	i	i	i	i	i	nt	nt	nt	nt	nt	nt
O=C(CN1CCCCC1)Nc1ccc(N2CCCCCC2)cc1	-6.6*	i	i	i	i	i	i	i	36%*	54%*	i
CC1=NN(c2ccccc2)C(=O)/C1=C/C=C/c1ccc(N(C)C)cc1	-12*	i	i	i	i	nt	nt	nt	nt	81%*	i	TRPC4 spec 2=74%*;TRPC4 spec=-14%*;HEK293 MPD ctr 2-1=i;HEK293 MPD ctr-1=-140%*
O=C(C1CCN(CCCc2ccccc2)CC1)N(CCc1ccccc1)Cc1ccccc1	-5.5*	i	i	i	i	110%*	i	i	86%*	68%*	nt
Cc1cccc(C)c1NC(=O)c1cccnc1	-6.3*	i	i	i	i	i	i	i	i	i	i
Cc1ccc(C)c(N2CCN(C(=O)c3ccc(NS(=O)(=O)c4c(C)noc4C)cc3)CC2)c1	-6.5*	i	i	i	i	i	i	-15%*	50%*	74%*	i
c1ccc(-c2cc3c(N4CCCC4)ncnc3s2)cc1	i	i	i	i	i	nt	nt	nt	nt	nt	nt
Nc1nc(Nc2ccccc2)nc2ccccc12	-22*	i	i	i	i	-200%*	90%*	-46%*	86%*	86%*	i
Nc1c(-c2cccc(Cl)c2)cnn1-c1ccccc1	-7.1*	i	i	i	i	-124%*	i	-18%*	76%*	52%*	i
COc1ccccc1OC(C)C(=O)Nc1ccc(S(=O)(=O)N2CCN(C)CC2)cc1 (configuration not stated)	i	i	i	i	i	nt	nt	nt	nt	nt	nt
CN(C(=O)COC(=O)C1COc2ccccc2O1)c1c(N)n(Cc2ccccc2)c(=O)[nH]c1=O (configuration not stated)	i	i	i	i	i	nt	nt	nt	nt	nt	nt
COc1ccc(/C=C/C(=O)NCC(=O)N/N=C(/C)c2ccco2)cc1	i	i	i	i	i	nt	nt	nt	nt	nt	nt
O=C1CC2(CCN(C(=O)c3cccc([N+](=O)[O-])c3)CC2)Oc2ccccc21	i	i	i	i	i	nt	nt	nt	nt	nt	nt
O=C(NCc1ccccc1)c1c[nH]c2ccc(S(=O)(=O)Nc3ccc4c(c3)OCCO4)cc2c1=O	-5.2*	i	i	i	i	i	i	i	i	i	i
CCOC(=O)c1cnc2ccc(C(=O)OC)cc2c1NCCc1ccc(OC)c(OC)c1	i	i	i	i	i	nt	nt	nt	nt	nt	nt
